Here are results for six molecules from ChEMBL document CHEMBL3739347, “Tubulin modulating antifungal and antiproliferative pyrazinone derivatives” (Bioorg Med Chem, 2016).

The subject of assay [1] is Puccinia triticina. Description: Antifungal activity against Puccinia recondita f. sp. tritici infected in wheat seedlings at 40 ppm relative to control. The assay is classed as functional. In a few lines:
(§1)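 Test suspension sprayed to run-off on Stevens wheat seedlings. Next day inoculated with a Puccinia recondita f. sp. tritici spore suspension. Held 24 h in a saturated atmosphere at 20 °C, then 7 days in a 20 °C growth chamber before disease rating. Rates in ppm. Given as percent control versus untreated control plants.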

The subject of assay [2] is Puccinia triticina. Kind of assay: Antifungal activity against Puccinia recondita f. sp. tritici infected in wheat seedlings at 10 ppm relative to control. It counts as functional. In a few lines:
as §1

Assay [3] addresses T1, Tubulin (Bos taurus) (UniProt Q6B856+Q862L2+Q862F3). Kind of assay: Induction of bovine tubulin polymerization at 3 uM by microplate reader. The assay is classed as protein assay. In a few lines:
(§2)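 Purified bovine tubulin at 4 mg/ml in 80 mM PIPES pH 6.9, 0.5 mM EGTA, 2 mM MgCl2, 1 mM GTP. Compound added at reaction start at constant DMSO. Polymerization started at 37 °C and followed over time by absorbance at 340 nm. Controls: paclitaxel 10 µM (positive) and 0.5% DMSO (negative).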

Assay [4] deals with Parastagonospora nodorum. Kind of assay: Antifungal activity against Stagonospora nodorum infected in wheat seedlings at 40 ppm relative to control. It counts as functional. In a few lines: (§3)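 Wheat seedlings, treated the day before, inoculated with a Stagonospora nodorum spore suspension. Held in a saturated atmosphere at 20 °C for 48 h, then 5 days in a growth chamber at 22 °C, then disease rated. Rates in ppm. Scored as percent control relative to untreated control plants.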

Assay [5] has as its system Parastagonospora nodorum. Description: Antifungal activity against Stagonospora nodorum infected in wheat seedlings at 10 ppm relative to control. The assay is classed as functional. In a few lines:
as §3

Assay [6] has as its system Parastagonospora nodorum. Kind of assay: Antifungal activity against Stagonospora nodorum infected in wheat seedlings at 2 ppm relative to control. It counts as functional. In a few lines:
as §3

Assay [7] concerns Puccinia triticina. Kind of assay: Antifungal activity against Puccinia recondita f. sp. tritici infected in wheat seedlings at 2 ppm relative to control. The assay is classed as functional. In a few lines: as §1
For assay [8], the system named is Botrytis cinerea. Kind of assay: Antifungal activity against Botryotinia fuckeliana infected in orange pixie tomato seedlings at 40 ppm relative to control. The assay is classed as functional. In a few lines:
(§4)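 Orange Pixie tomato seedlings sprayed to run-off with test suspension, then inoculated next day with a Botryotinia fuckeliana spore suspension. Kept saturated at 20 °C for 48 h, then 1 more day at 24 °C in a growth chamber before rating. Rates in ppm. Expressed as percent control relative to untreated control plants.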

Assay [9] relates to Botrytis cinerea. Description: Antifungal activity against Botryotinia fuckeliana infected in orange pixie tomato seedlings at 10 ppm relative to control. The assay is classed as functional. In a few lines: as §4
The subject of assay [10] is Botrytis cinerea. Description: Antifungal activity against Botryotinia fuckeliana infected in orange pixie tomato seedlings at 2 ppm relative to control. The assay is classed as functional. In a few lines:
as §4

For assay [11], the system named is Puccinia triticina. Description: Antifungal activity against Puccinia recondita f. sp. tritici infected in wheat seedlings at 200 ppm relative to control. It counts as functional. In a few lines: as §1
Assay [12] deals with Botrytis cinerea. Kind of assay: Antifungal activity against Botryotinia fuckeliana infected in orange pixie tomato seedlings at 200 ppm relative to control. It counts as functional. In a few lines:
as §4

Assay [13] can be described thus: Antiproliferative activity against human Rhabdomyosarcoma cells after 96 hrs by MTS assay. It counts as functional, cell-based. Conditions: Rhabdomyosarcoma cell. In a few lines:
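Rhabdomyosarcoma cells (ATCC CCL-136) seeded at 10,000 cells/well and allowed to adhere 1–3 h. Medium then replaced with compound-containing medium over a concentration range. Grown 96 h at 37 °C, 5% CO2. Viable cells read by MTS/PMS formazan after 3–4 h at 37 °C, absorbance 490 nm. Data normalized to solvent-only wells; IC50 in nM.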
(Formazan colour is commonly taken as a measure of viable cells.)

For assay [14], the target named is T1, Tubulin (Bos taurus). Description: Induction of bovine tubulin polymerization at 10 uM by microplate reader. It counts as protein assay. In a few lines:
as §2

Assay [15] has as its system Parastagonospora nodorum. Description: Antifungal activity against Stagonospora nodorum infected in wheat seedlings at 200 ppm relative to control. It counts as functional. In a few lines: as §3

The structures appear in SMILES notation. Calls of active or inactive are those of the source. The rule behind the calls is not given here.

Turning to `CC(C)Cn1c(-c2c(F)cccc2F)c(Cl)nc(-n2cccn2)c1=O`, the Activity was determined as 100% in the assay on Puccinia triticina [1]; 100% with Puccinia triticina [2]; 99% in the assay with Parastagonospora nodorum [4]; 92% in the assay on Parastagonospora nodorum [5]; 0% in the assay with Parastagonospora nodorum [6]; 28% in the assay on Puccinia triticina [7]. The Activity with Botrytis cinerea [8] worked out at 99%; in the assay on Botrytis cinerea [9], 97%; in the assay with Botrytis cinerea [10], 75%. Besides, the outcome on Tubulin (Bos taurus) [3] was Active.
In the case of `CC[C@H](C)Cn1c(-c2c(F)cc(OCCN(C)C)cc2F)c(Cl)nc(-n2cccn2)c1=O`, the Activity in the assay with Puccinia triticina [1] stood at 91%; in the assay on Puccinia triticina [2], 55%; in the assay with Puccinia triticina [11], 100%; in the assay with Botrytis cinerea [12] it was 99%; with Botrytis cinerea [8], 68%; in the assay with Botrytis cinerea [9], 0%. Half-maximal inhibition in assay [13] (IC50) required 210 nM.
For `CC(=O)O[C@H]1C(=O)[C@@]2(C)[C@H]([C@H](OC(=O)c3ccccc3)[C@]3(O)C[C@H](OC(=O)[C@H](O)[C@@H](NC(=O)c4ccccc4)c4ccccc4)C(C)=C1C3(C)C)[C@]1(OC(C)=O)CO[C@@H]1C[C@@H]2O` [PACLITAXEL], the result at Tubulin (Bos taurus) [14] was Active. Besides, the Activity with Parastagonospora nodorum [15] was 91%; in the assay with Puccinia triticina [11], 95%; in the assay with Botrytis cinerea [12], 0%. In [13], the IC50 (as a rule, the concentration that inhibits the measured activity by half) turned out to be 8.4 nM.
For the molecule `CC[C@H](C)Cn1c(-c2c(F)cc(OCCCNC)cc2F)c(Cl)nc(-n2cccn2)c1=O.Cl`, the Activity in the assay on Puccinia triticina [1] came out at 100%; with Puccinia triticina [2], 99%; with Parastagonospora nodorum [15], 100%; in the assay with Parastagonospora nodorum [4], 88%; in the assay on Parastagonospora nodorum [5], 33%; in the assay on Parastagonospora nodorum [6] it was 0%. Moreover, the Activity in the assay on Puccinia triticina [11] amounted to 100%; in the assay with Puccinia triticina [7], 68%; with Botrytis cinerea [12] it was 100%; with Botrytis cinerea [8], 99%; with Botrytis cinerea [9] it was 99%; with Botrytis cinerea [10] it was 21%. Moreover, half-maximal inhibition in assay [13] (IC50) was put at 0.6 nM.
For the molecule `CC(C)Cn1c(-c2c(F)cc(F)cc2F)c(Cl)nc(-n2cccn2)c1=O`, the Activity with Puccinia triticina [1] was 100%; in the assay on Puccinia triticina [2] it was 100%; in the assay on Parastagonospora nodorum [15] it was 100%; in the assay with Parastagonospora nodorum [4], 100%; in the assay on Parastagonospora nodorum [5] it was 90%; with Parastagonospora nodorum [6], 0%. Besides, the Activity with Puccinia triticina [11] came out at 100%; with Puccinia triticina [7] it was 92%; with Botrytis cinerea [12] it was 100%; in the assay on Botrytis cinerea [8], 100%; in the assay on Botrytis cinerea [9], 100%; in the assay on Botrytis cinerea [10], 100%. Also, the outcome on Tubulin (Bos taurus) [3] was Active.
Regarding `CC[C@H](C)Cn1c(-c2c(F)cc(OC)cc2F)c(Cl)nc(-n2cccn2)c1=O`, the Activity in the assay on Puccinia triticina [1] is 100%; in the assay with Puccinia triticina [2], 100%; in the assay with Parastagonospora nodorum [15], 100%; with Parastagonospora nodorum [4], 100%; in the assay with Parastagonospora nodorum [5], 100%; in the assay with Parastagonospora nodorum [6], 69%. For the same molecule, the Activity with Puccinia triticina [11] was found to be 100%; in the assay on Puccinia triticina [7] it was 99%; with Botrytis cinerea [12], 99%; in the assay on Botrytis cinerea [8] it was 99%; with Botrytis cinerea [9] it was 99%; with Botrytis cinerea [10], 99%. In assay [13], this molecule showed an IC50 of 10 nM.
